Usually inhibition stands for the percentage by which the read-out fell short of the control.

The values below come from ChEMBL document CHEMBL4325910, “Design and synthesis of rosiglitazone-ferulic acid-nitric oxide donor trihybrids for improving glucose tolerance” (Eur J Med Chem, 2019).

Active and inactive are the calls of the source. The calls are words filed in the database; no cut-off is given here.

Series [1] is described as follows: Metabolic stability in human liver microsomes measured immediately after compound addition in presence of NADPH by HPLC analysis. The class given is ADME, Microsome. The settings on record: read-out: Stability. The method in brief:
(§1)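 Compound (100 mM DMSO stock) was added in triplicate to 0.1 M phosphate buffer pH 7.4 with 3.3 mM MgCl2 and human liver microsomes, then preincubated 5 min at 37 °C. NADPH (1.3 mM stock) was added and incubation continued 0, 0.5, 1, 2 or 6 h. Acetonitrile quench, then HPLC at 254 nm.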
In general terms: Microsomes from liver hold many membrane-bound enzymes, among them those of drug oxidation.

Series [2] relates to Mus musculus. The series is described as follows: Antidiabetic activity in spontaneous db/db BKS.Cg-Dock7m +/+ Leprdb/J mouse assessed as decrease in fasting blood glucose level at 10 to 20 mg/kg, po administered as daily dose via gavage for 18 days measured on day 9 post last dose by glucometric analysis. Format: functional, organism-based. The method in brief:
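Male db/db mice (BKS.Cg-Dock7m +/+ Leprdb/J), 6 weeks old on purchase, randomized, n=8 per group. Dosed by gavage in 0.5% CMC-Na daily for 18 consecutive days. Vehicle-dosed db/db and C57BL/6 mice served as model and control. Fasting glucose was read by glucometer every three days. On day 12, after an overnight fast, 2 g/kg glucose was given orally. Blood glucose was read at 0–120 min and AUC calculated. Mean ± SEM.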

Series [3] can be described thus: Toxicity in spontaneous db/db BKS.Cg-Dock7m +/+ Leprdb/J mouse assessed as body weight gain at 13.5 umol/kg, po administered as daily dose via gavage treated for 18 days measured post last dose (reference value: 5.6 +/- 2.1 g). Format: organism-based. The settings on record: in vivo, 432 h.
For series [4], the system named is 3T3-L1. Briefly: Induction of nitric oxide mediated increase in insulin-stimulated 2-NBDG uptake in TNF-alpha-induced insulin resistant mouse 3T3L1 cells at 3 to 10 uM preincubated for 48 hrs followed by 2-NBDG addition measured after 30 mins in presence of insulin by fluorescence assay. Format: functional, cell-based. The gist of the method: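 Day-8 differentiated 3T3-L1 adipocytes received TNF-α (4 ng/mL) daily for 4 days. They were pretreated in triplicate for 48 h (C-PTIO 20 μM where indicated), then given 100 μM 2-NBDG at 37 °C for 30 min in the dark, with or without insulin. After KRP washes, fluorescence was read at Ex/Em 485/515 nm. Three experiments, mean ± SD.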

The subject of series [5] is 3T3-L1. The series is described as follows: Induction of GSH level in TNF-alpha-induced insulin resistant mouse 3T3L1 cells at 3 to 10 uM after 48 hrs. Format: functional, cell-based. The gist of the method: (§2)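 3T3-L1 preadipocytes were differentiated, and mature adipocytes made insulin resistant with TNF-α (4 ng/mL) daily for 4 days. Cells were then treated in triplicate for 48 h, with or without 20 μM C-PTIO. Lysate GSH, SOD and MDA were measured with kits. Three experiments, mean ± SD.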

The subject of series [6] is 3T3-L1. Briefly: Induction of superoxide dismutase level in TNF-alpha-induced insulin resistant mouse 3T3L1 cells at 3 to 10 uM after 48 hrs. Format: functional, cell-based. The method in brief:
as §2

A short description of series [7]: Metabolic stability in simulated gastric fluid at pH 1.5 measured immediately after compound addition by HPLC analysis. The settings on record: read-out: Stability. Format: ADME. The gist of the method: (§3)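 Gastric fluid was 1% pepsin in water, pH 1.5. Intestinal fluid was 1% trypsin with 0.68% KH2PO4, pH 6.8. Compound (100 mM DMSO stock) was diluted 1:1000 into each, in triplicate. Incubation was at 37 °C for 0, 2, 4, 6, 16 or 24 h. Acetonitrile (3 volumes) stopped it, then HPLC at 254 nm.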

A short description of series [8]: Metabolic stability in simulated gastric fluid at pH 1.5 measured after 2 hrs by HPLC analysis. Format: ADME. The conditions noted are these: read-out: Stability. The method in brief:
as §3

Series [9] in a line: Metabolic stability in simulated gastric fluid at pH 1.5 measured after 4 hrs by HPLC analysis. Format: ADME. The conditions noted are these: read-out: Stability. The method in brief:
as §3

A short description of series [10]: Metabolic stability in simulated gastric fluid at pH 1.5 measured after 16 hrs by HPLC analysis. Format: ADME. The conditions noted are these: read-out: Stability. The method in brief:
as §3

Series [11] is described as follows: Metabolic stability in human liver microsomes after 0.5 hrs in presence of NADPH by HPLC analysis. The class given is ADME, Microsome. The conditions noted are these: read-out: Stability. The gist of the method:
as §1

Series [12] is described as follows: Metabolic stability in human liver microsomes after 1 hrs in presence of NADPH by HPLC analysis. Format: ADME, Microsome. The conditions noted are these: read-out: Stability. The gist of the method:
as §1

Series [13] has as its system Mus musculus. Briefly: Cardioprotective activity in db/db BKS.Cg-Dock7m +/+ Leprdb/J mouse assessed as decrease in serum cTnI level administered po as daily dose via gavage for 18 days by ELISA. Format: functional, organism-based. The gist of the method: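 db/db mice were gavaged daily for 18 days in 0.5% CMC-Na, with vehicle-treated model and C57BL/6 control groups. Tail vein blood was collected and serum TNF-α and cTnI measured by commercial ELISA kits. Six individual experiments, mean ± SD, one-way ANOVA.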
On the technique in general: ELISA stands for enzyme-linked immunosorbent assay.

In series [14] the test system is Platelet. The series is described as follows: Antiplatelet activity in platelet rich plasma (unknown origin) assessed as inhibition of arachidonic acid-induced platelet aggregation at 0.4 mM relative to control. The class given is functional.
A short description of series [15]: Toxicity in spontaneous db/db BKS.Cg-Dock7m +/+ Leprdb/J mouse assessed as reduction in serum hematocrit value at 27 umol/kg, po administered as daily dose via gavage treated for 18 days. Format: organism-based. The settings on record: in vivo, 432 h.
Series [16] concerns Platelet. The series is described as follows: Antiplatelet activity in platelet rich plasma (unknown origin) assessed as inhibition of ADP-induced platelet aggregation at 2 mM relative to control. The class given is functional.
The nature of series [17]: Toxicity in ICR mouse assessed mouse mortality at 5000 mg/kg, po administered as single dose via gavage treated on day 1 and measured daily up to 14 days. Format: organism-based. The conditions noted are these: in vivo, 336 h. The gist of the method: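 Mice of both sexes, 7 weeks old, were randomized and given one oral gavage dose on day 1. Dose levels were 500, 1000, 2000, 3000, 4000 or 5000 mg/kg, or 2000, 4000 and 5000 mg/kg, with n = 10 per group. Behaviour, health and mortality were checked daily for 14 days, and total deaths were counted on day 14. LD50 was calculated with 95% confidence limits.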

Series [18] can be described thus: Metabolic stability in Sprague-Dawley rat plasma after 24 hrs by HPLC analysis.

As to `CCN(CC)/[N+]([O-])=N/OCOC(=O)/C=C/c1ccc(OC(=O)OCN2C(=O)SC(Cc3ccc(OCCN(C)c4ccccn4)cc3)C2=O)c(OC)c1` (stereo not drawn), the remaining at 0 h in series [1] and in series [7] was 100% in each case. In addition, the outcome in series [2], in series [4], in series [5] and in series [6] was Active. In addition, the Activity in series [3] is 4 g; in series [13] it was “Dose-dependent effect”. Also, in series [8], the remaining at 2 h was 99.8%. The remaining at 4 h in [9] was 97%. Besides, in series [10], the remaining at 16 h is 86.6%. Further, the remaining at 0.5 h in series [11] is 94.3%. Also, the remaining at 1 h in series [12] is 89.9%. For the same molecule, in [14], the inhibition at 400 µM amounted to 40.6%.
For `CN(CCOc1ccc(CC2SC(=O)NC2=O)cc1)c1ccccn1` (stereo not drawn) [ROSIGLITAZONE], the Activity result in series [15] and in [17] was “Toxic” in each case. For the same molecule, the inhibition at 2000 µM in series [16] came to 25.3%. The same molecule yielded a Stability in [18] of 39%.
